{
  "source": "ChEMBL document CHEMBL1671864",
  "about": "“First assessment in humans of the safety, tolerability, pharmacokinetics, and ex vivo pharmacodynamic antimalarial activity of the new artemisinin derivative artemisone” (Antimicrob Agents Chemother, 2008)",
  "key": {"[1]": {"assay": "Tmax in healthy human plasma at 80 mg, po administered as four 20 mg immediate release tablets daily for 3 days during 10 hrs overnight fasting state measured after 1 day", "type": "ADME, organism-based", "procedure,_shortened": "(§1)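 Healthy Caucasian men (8 active, 4 placebo per dose) dosed with tablets daily for 3 days after 10-h fast. Lithium-heparin plasma sampled predose and 0.25–14 h after day-1 and day-3 doses, stored frozen. Parent and M1–M3 quantified by LC/MS-MS in positive-ion MRM. Tmax taken directly from observed individual data.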"}, "[2]": {"assay": "Tmax in healthy human plasma at 40 mg, po administered as single ascending doses as solution during 10 hrs overnight fasting state", "type": "ADME, organism-based", "procedure,_shortened": "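Healthy Caucasian male volunteers, randomized within each dose group against placebo, given a single oral solution with 240 ml water after a 10-h overnight fast. Plasma sampled predose and at 0.25–14 h, quantified by LC/MS-MS (MRM, deuterated internal standard). Tmax read directly from individual noncompartmental concentration–time data.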"}, "Plasma": {"test_system": "Plasma", "assay": "Ratio of Cmax in healthy human plasma at 40 mg, po administered as two 20 mg immediate release tablets daily for 3 days during 10 hrs overnight fasting state measured after 1 day to Cmax in healthy human plasma at 40 mg, po administered as two 20 mg immediate release tablets daily for 3 days during 10 hrs overnight fasting state measured after 3 day", "type": "ADME, organism-based", "details": "in vivo", "procedure,_shortened": "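Healthy Caucasian men took tablets daily for 3 days with 240 ml water after 10-h fast. Plasma sampled 0.25–14 h after first and last doses, artemisone measured by LC/MS-MS. Accumulation ratio is Cmax or AUC0-∞ after last dose divided by that after first dose. Noncompartmental analysis, geometric means with 95% CI.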"}, "[3]": {"assay": "Apparent volume of distribution with respect to the bioavailability in healthy human at 40 mg, po administered as single ascending doses as solution during 10 hrs overnight fasting state", "type": "ADME, organism-based", "details": "in vivo, read-out: Vc/F", "procedure,_shortened": "(§2)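 Single ascending oral doses in healthy Caucasian men, given fasted (10-h overnight) with 240 ml water: 10, 20, 30 or 40 mg as oral solution, or 80 mg as IR tablets. Parent plasma levels by LC/MS-MS over 0.25–14 h. Noncompartmental analysis: kel by terminal-phase least-squares regression, AUC extrapolated to infinity, CL/F = dose/AUC, V/F = CL/F÷kel.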"}, "Plasmodium falciparum": {"test_system": "Plasmodium falciparum", "assay": "Antimalarial activity against Plasmodium falciparum K1 in human plasma assessed as inhibition of hypoxanthine uptake by intraerythrocytic malaria parasites by hypoxanthine incorporation assay", "type": "functional, organism-based", "procedure,_shortened": "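K1 or TM90-C2A parasites were sorbitol-synchronized and cultured in RPMI 1640. Drug was diluted in drug-free human serum (0.04–40 ng/ml) or subject plasma was diluted twofold (8–8,192). Parasites were added at 2% hematocrit, 1% parasitemia (>95% rings), and [3H]hypoxanthine uptake was measured over 48 h. IC50 or ID50 came from concentration or dilution-response curves. Equivalent concentration = ID50 × IC50.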"}, "[4]": {"assay": "Tmax in healthy human plasma at 40 mg, po administered as two 20 mg immediate release tablets daily for 3 days during 10 hrs overnight fasting state measured after 1 day", "type": "ADME, organism-based", "procedure,_shortened": "as §1"}, "[5]": {"assay": "Apparent volume of distribution with respect to the bioavailability in healthy human at 80 mg, po administered as single immediate release tablets during 10 hrs overnight fasting state", "type": "ADME, organism-based", "details": "in vivo, read-out: Vc/F", "procedure,_shortened": "as §2"}, "[6]": {"assay": "Mean residence time in healthy human at 10 mg, po administered as single ascending doses as solution during 10 hrs overnight fasting state", "type": "ADME, organism-based", "details": "in vivo", "procedure,_shortened": "(§3)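 Healthy Caucasian male volunteers, single oral dose with 240 ml water after a 10-h overnight fast. Heparinised venous blood was drawn predose and at 0.25–14 h. Plasma was stored frozen. Parent drug and metabolites M1–M3 were measured by LC/MS-MS (MRM, deuterated internal standard). Noncompartmental analysis gave Cmax observed, t1/2 = 0.693/kel (terminal regression) and MRT = AUMC/AUC. Values are geometric means.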"}, "Homo sapiens [7]": {"test_system": "Homo sapiens", "assay": "Toxicity in healthy human assessed as occurrence of adverse event at 80 mg, po administered daily for 3 days as four 20-mg immediate-release tablets during 10 hrs overnight fasting state", "type": "organism-based", "details": "in vivo", "procedure,_shortened": "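3-day daily oral tablet dosing in healthy Caucasian men (8 active, 4 placebo per dose). Adverse events were collected by open questioning and spontaneous report. Severity was graded mild (daily activities unaffected), moderate (some interference) or severe (activities not completed).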"}, "[8]": {"assay": "Mean residence time in healthy human at 80 mg, po administered as single immediate release tablets during 10 hrs overnight fasting state", "type": "ADME, organism-based", "details": "in vivo", "procedure,_shortened": "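Healthy Caucasian male volunteers (n=6 active, 2 placebo, randomized), single 80 mg dose as four 20-mg tablets with 240 ml water after 10-h fast. Venous lithium-heparin plasma sampled predose and 0.25–14 h; analysed by LC/MS-MS (MRM, deuterated internal standard). Noncompartmental analysis; Tmax observed directly; MRT = AUMC/AUC with extrapolation to infinity via kel.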"}, "[9]": {"assay": "Half life in healthy human plasma at 40 mg, po administered as two 20 mg immediate release tablets daily for 3 days during 10 hrs overnight fasting state measured after 3 day", "type": "ADME, organism-based", "procedure,_shortened": "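Healthy Caucasian males took tablets once daily for 3 days with 240 ml water after a 10-h fast. Heparinised blood was drawn predose and at 0.25–14 h after the first and last doses. Plasma parent drug and metabolites M1–M3 were measured by LC/MS-MS (MRM, deuterated internal standard). Noncompartmental analysis gave Cmax observed, t1/2 = 0.693/kel and MRT = AUMC/AUC. Values are geometric means.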"}, "Homo sapiens [10]": {"test_system": "Homo sapiens", "assay": "Toxicity in healthy human assessed as occurrence of changes in electrocardiogram parameters at 80 mg, po administered daily for 3 days as four 20-mg immediate-release tablets during 10 hrs overnight fasting state", "type": "organism-based", "details": "in vivo", "procedure,_shortened": "(§4)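 Healthy Caucasian men received single ascending doses (10–40 mg solution, 80 mg tablets) or 3-day daily tablet courses, all fasting, with randomized placebo controls. Supine blood pressure, heart rate and resting 12-lead ECG were recorded before and after dosing.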"}, "[11]": {"assay": "Apparent oral clearance in healthy human at 80 mg, po administered as four 20 mg immediate release tablets daily for 3 days during 10 hrs overnight fasting state measured after 3 day", "type": "ADME, organism-based", "details": "in vivo", "procedure,_shortened": "(§5)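 Healthy Caucasian males took 40 mg (2×20-mg IR tablets) or 80 mg (4 tablets) orally daily for 3 days after a 10-h fast. Plasma parent drug was measured by LC/MS-MS from predose to 14 h after the first and third doses. Noncompartmental analysis: AUC by log-linear trapezoid extrapolated via kel, CL/F = dose/AUC, V/F = CL/F÷kel, geometric means.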"}, "[12]": {"assay": "Mean residence time in healthy human at 20 mg, po administered as single ascending doses as solution during 10 hrs overnight fasting state", "type": "ADME, organism-based", "details": "in vivo", "procedure,_shortened": "as §3"}, "Homo sapiens [13]": {"test_system": "Homo sapiens", "assay": "Toxicity in healthy human assessed as occurrence of clinically relevant changes in vital signs at 80 mg, po administered daily for 3 days as four 20-mg immediate-release tablets during 10 hrs overnight fasting state", "type": "organism-based", "details": "in vivo", "procedure,_shortened": "as §4"}, "[14]": {"assay": "Cmax in healthy human plasma at 30 mg, po administered as single ascending doses as solution during 10 hrs overnight fasting state", "type": "ADME, organism-based", "set-up": "dose 30 mg, route oral", "procedure,_shortened": "as §3"}, "[15]": {"assay": "Half life in healthy human plasma at 10 mg, po administered as single ascending doses as solution during 10 hrs overnight fasting state", "type": "ADME, organism-based", "procedure,_shortened": "as §3"}, "[16]": {"assay": "Mean residence time in healthy human at 40 mg, po administered as single ascending doses as solution during 10 hrs overnight fasting state", "type": "ADME, organism-based", "details": "in vivo", "procedure,_shortened": "as §3"}, "[17]": {"assay": "Apparent oral clearance in healthy human at 80 mg, po administered as four 20 mg immediate release tablets daily for 3 days during 10 hrs overnight fasting state measured after 1 day", "type": "ADME, organism-based", "details": "in vivo", "procedure,_shortened": "as §5"}, "[18]": {"assay": "Apparent oral clearance in healthy human at 40 mg, po administered as single ascending doses as solution during 10 hrs overnight fasting state", "type": "ADME, organism-based", "details": "in vivo", "procedure,_shortened": "as §2"}, "[19]": {"assay": "Tmax in healthy human plasma at 80 mg, po administered as four 20 mg immediate release tablets daily for 3 days during 10 hrs overnight fasting state measured after 3 day", "type": "ADME, organism-based", "procedure,_shortened": "as §1"}},
  "data": [
    {"smiles": "C[C@H]1[C@H](N2CCS(=O)(=O)CC2)O[C@@H]2O[C@@]3(C)CC[C@H]4[C@H](C)CC[C@@H]1[C@@]24OO3", "note": "[ARTEMIFONE]", "values": [
      {"measurement": "Tmax", "setting": "[1]", "value": 1.5, "unit": "h"},
      {"measurement": "Tmax", "setting": "[2]", "value": 0.625, "unit": "h"},
      {"measurement": "Ratio", "setting": "Plasma", "value": 98.5, "unit": "%"},
      {"measurement": "Vd/F", "setting": "[3]", "value": 22.2, "unit": "L/kg"},
      {"measurement": "IC50", "setting": "Plasmodium falciparum", "value": 0.6, "unit": "ng/mL"},
      {"measurement": "Tmax", "setting": "[4]", "value": 1.5, "unit": "h"},
      {"measurement": "Vd/F", "setting": "[5]", "value": 14.5, "unit": "L/kg"},
      {"measurement": "MRT", "setting": "[6]", "value": 0.98, "unit": "h"},
      {"measurement": "Activity", "setting": "Homo sapiens [7]", "value": "Non-toxic"},
      {"measurement": "MRT", "setting": "[8]", "value": 2.64, "unit": "h"},
      {"measurement": "half-life", "setting": "[9]", "value": 4.37, "unit": "h"},
      {"measurement": "Activity", "setting": "Homo sapiens [10]", "value": "Non-toxic"},
      {"measurement": "CL/F", "setting": "[11]", "value": 3950, "unit": "mL/min"},
      {"measurement": "MRT", "setting": "[12]", "value": 1.79, "unit": "h"},
      {"measurement": "Activity", "setting": "Homo sapiens [13]", "value": "Non-toxic"},
      {"measurement": "Cmax", "setting": "[14]", "value": 50.5, "unit": "ng/mL"},
      {"measurement": "half-life", "setting": "[15]", "value": 1.51, "unit": "h"},
      {"measurement": "MRT", "setting": "[16]", "value": 2.39, "unit": "h"},
      {"measurement": "CL/F", "setting": "[17]", "value": 3880, "unit": "mL/min"},
      {"measurement": "CL/F", "setting": "[18]", "value": 5640, "unit": "mL/min"},
      {"measurement": "Tmax", "setting": "[19]", "value": 1.5, "unit": "h"}
    ]}
  ]
}
